Measured values taken from ChEMBL document CHEMBL4477187, “Macrolides from a Marine-Derived Fungus, Penicillium meleagrinum var. viridiflavum, Showing Synergistic Effects with Fluconazole against Azole-Resistant Candida albicans” (2016).
Converted amounts (≈) assume the structure as drawn.

How the values were obtained:
Format in all cases: functional
Candida albicans [1] = test: Antifungal activity against fluconazole/itraconazole/voriconazole-resistant Candida albicans clinical isolate J2-36 incubated for 48 hrs in presence of fluconazole by checkerboard microdilution assay; details: isolate J2-36, 48 h
In short: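 Test compound combined with fluconazole against the clinical isolate, 48 h at 37 °C. Combination MIC taken as lowest concentration giving ≥90% growth reduction versus drug-free control.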

Candida albicans [2] = test: Antifungal activity against fluconazole/itraconazole/voriconazole-resistant Candida albicans clinical isolate J2-36 incubated for 48 hrs by microdilution assay; details: isolate J2-36, 48 h
In short: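 Clinical isolate grown 48 h at 37 °C with test compound alone, tested up to […] μg/mL. MIC read as lowest concentration giving ≥90% growth reduction versus drug-free control.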

Candida albicans [3] = test: Antifungal activity against fluconazole/itraconazole/voriconazole-resistant Candida albicans clinical isolate J2-36 assessed as fractional inhibitory concentration in presence of fluconazole incubated for 48 hrs by checkerboard microdilution assay
In short: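 FICA per test compound = MIC in combination with fluconazole / MIC alone. Clinical isolate incubated 48 h at 37 °C. Each MIC = lowest concentration giving ≥90% growth reduction versus drug-free control.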

Compound | MIC (Candida albicans [1]) | MIC (Candida albicans [2]) | Ratio (Candida albicans [3])
CCCCC[C@@H]1CC[C@H](C)CCCCC(=O)N(C)[C@@H](Cc2ccc(OCCO)cc2)C(=O)O1 | 0.0016 µg/mL | 2 µg/mL (≈ 4.33 µM) | 0.00078
CCC[C@H](O)C[C@@H]1CC[C@H](C)CCCCC(=O)N(C)[C@@H](Cc2ccc(OCC(O)C(C)(C)O)cc2)C(=O)O1 (some centres not stated) | 0.5 µg/mL | > 32 µg/mL | <0.016
CCCCCCC[C@@H]1CC[C@H](C)CCCCC(=O)N(C)[C@@H](Cc2ccc(OCCO)cc2)C(=O)O1 | 0.5 µg/mL | > 32 µg/mL | <0.016
CCC[C@@H]1CC[C@H](C)CCCCC(=O)N(C)[C@@H](Cc2ccc(OCCO)cc2)C(=O)O1 | 0.125 µg/mL | 16 µg/mL (≈ 36.9 µM) | 0.0078
C[C@@H]1CCCCC(=O)N(C)[C@@H](Cc2ccc(OCCO)cc2)C(=O)O[C@H](C[C@H](C)O)CC1 | 0.031 µg/mL | 8 µg/mL (≈ 17.8 µM) | 0.0039
CCC[C@H](O)C[C@@H]1CC[C@H](C)CCCCC(=O)N(C)[C@@H](Cc2ccc(OCCO)cc2)C(=O)O1 | 0.0078 µg/mL | 1 µg/mL (≈ 2.09 µM) | 0.0078
CCCCC[C@@H]1CC[C@H](C)CCCCC(=O)N(C)[C@@H](Cc2ccc(OCC=C(C)C)cc2)C(=O)O1 | 1 µg/mL | > 32 µg/mL | <0.031
OC(Cn1cncn1)(Cn1cncn1)c1ccc(F)cc1F [FLUCONAZOLE] | – | > 64 µg/mL | –
